Experimental data from ChEMBL document CHEMBL4184148 (Bioorg Med Chem Lett, 2017).

Legend:
[1] = target: Glycogen synthase kinase-3 alpha (Homo sapiens) (UniProt P49840); assay: Binding affinity to wild-type human full length GSK3A (M1 to S483 residues) expressed in Escherichia coli BL21 at 1 uM by Kinomescan method relative to control
Method in brief: (§1)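 Run as one kinome-wide competition binding panel with each compound at a single fixed concentration. Results were plotted as a kinome-wide selectivity map.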

[2] = target: Serine/threonine-protein kinase Nek4 (Homo sapiens) (UniProt P51957); assay: Binding affinity to wild-type human full length NEK4 (M1 to F841 residues) expressed in HEK293 cells at 1 uM by Kinomescan method relative to control; format: cell-based
Method in brief: (§2)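 Kinome-wide competition binding panel run by an outside provider, with each compound tested at a single concentration. Activity is read against the kinase panel.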

[3] = target: Serine/threonine-protein kinase Sgk1 (Homo sapiens) (UniProt O00141); assay: Binding affinity to wild-type human partial length SGK (I60 to L431 residues) expressed in HEK293 cells at 1 uM by Kinomescan method relative to control; format: cell-based
[4] = tested on: Serine/threonine-protein kinase B-raf (Homo sapiens), P15056 [V600E]; assay: Binding affinity to human partial length BRAF V600E mutant (S429 to E741 residues) expressed in HEK293 cells at 1 uM by Kinomescan method relative to control; format: cell-based
[5] = target: Ribosomal protein S6 kinase alpha-4 (Homo sapiens) (UniProt O75676); assay: Binding affinity to wild-type human partial length N-terminal RPS6KA4 kinase domain 1 expressed in Escherichia coli BL21 at 1 uM by Kinomescan method relative to control
[6] = target: Tyrosine-protein kinase SYK (Homo sapiens) (UniProt P43405); assay: Binding affinity to wild-type human partial length SYK (D354 to N635 residues) expressed in Escherichia coli BL21 at 1 uM by Kinomescan method relative to control
[7] = target: Serine/threonine-protein kinase TNNI3K (Homo sapiens) (UniProt Q59H18); assay: Binding affinity to wild-type human full length TNNI3K (M1 to S835 residues) expressed in Escherichia coli BL21 at 1 uM by Kinomescan method relative to control; method in brief: as §2
[8] = target: Ephrin type-A receptor 2 (Homo sapiens) (UniProt P29317); assay: Binding affinity to wild-type human partial length EPHA2 (T593 to V891 residues) expressed in Escherichia coli BL21 at 1 uM by Kinomescan method relative to control
[9] = target: RAC-gamma serine/threonine-protein kinase (Homo sapiens) (UniProt Q9Y243); assay: Binding affinity to wild-type human partial length AKT3 expressed in Escherichia coli BL21 at 1 uM by Kinomescan method relative to control; method in brief: as §2
[10] = target: Calcium/calmodulin-dependent protein kinase type 1B (Homo sapiens) (UniProt Q6P2M8); assay: Binding affinity to wild-type human partial length CAMK1B (W9 to A311 residues) expressed in HEK293 cells at 1 uM by Kinomescan method relative to control; format: cell-based
[11] = tested on: Mast/stem cell growth factor receptor Kit (Homo sapiens), P10721 [V559D]; assay: Binding affinity to human partial length KIT V559D mutant (Y545 to D952 residues) expressed in Escherichia coli BL21 at 1 uM by Kinomescan method relative to control
[12] = target: Cyclin-dependent kinase 18 (Homo sapiens) (UniProt Q07002); assay: Binding affinity to wild-type human full length PCTK3 (M3 to F474 residues) expressed in Escherichia coli BL21 at 1 uM by Kinomescan method relative to control; method in brief: as §2
[13] = target: Insulin receptor-related protein (Homo sapiens) (UniProt P14616); assay: Binding affinity to wild-type human partial length INSRR (R950 to E1278 residues) expressed in Escherichia coli BL21 at 1 uM by Kinomescan method relative to control
[14] = tested on: Mast/stem cell growth factor receptor Kit (Homo sapiens), P10721 [A829P]; assay: Binding affinity to human partial length KIT A829P mutant (I571 to D952 residues) expressed in HEK293 cells at 1 uM by Kinomescan method relative to control; format: cell-based
[15] = target: Ephrin type-A receptor 8 (Homo sapiens) (UniProt P29322); assay: Binding affinity to wild-type human partial length EPHA8 (Q608 to C920 residues) expressed in Escherichia coli BL21 at 1 uM by Kinomescan method relative to control
[16] = target: MAP/microtubule affinity-regulating kinase 4 (Homo sapiens) (UniProt Q96L34); assay: Binding affinity to wild-type human partial length MARK4 (K29 to G340 residues) expressed in Escherichia coli BL21 at 1 uM by Kinomescan method relative to control
[17] = target: Fibroblast growth factor receptor 4 (Homo sapiens) (UniProt P22455); assay: Binding affinity to wild-type human partial length FGFR4 (G402 to E713 residues) expressed in Escherichia coli BL21 at 1 uM by Kinomescan method relative to control
[18] = target: cAMP-dependent protein kinase catalytic subunit PRKX (Homo sapiens) (UniProt P51817); assay: Binding affinity to wild-type human partial length PRKX (M1 to F358 residues) expressed in Escherichia coli BL21 at 1 uM by Kinomescan method relative to control
[19] = target: cAMP-dependent protein kinase catalytic subunit alpha (Homo sapiens) (UniProt P17612); assay: Binding affinity to wild-type human partial length PKAC-alpha (G10 to F351 residues) expressed in Escherichia coli BL21 at 1 uM by Kinomescan method relative to control
[20] = target: Mitogen-activated protein kinase kinase kinase 11 (Homo sapiens) (UniProt Q16584); assay: Binding affinity to wild-type human partial length MLK3 (I77 to W399 residues) expressed in Escherichia coli BL21 at 1 uM by Kinomescan method relative to control
[21] = target: Vascular endothelial growth factor receptor 2 (Homo sapiens) (UniProt P35968); assay: Binding affinity to wild-type human partial length VEGFR2 (R787 to P1253 residues) expressed in HEK293 cells at 1 uM by Kinomescan method relative to control; format: cell-based
[22] = tested on: ALK tyrosine kinase receptor (Homo sapiens), Q9UM73 [C1156Y]; assay: Binding affinity to wild-type human partial length ALK C1156Y mutant (I1088 to E1409 residues) expressed in HEK293 cells at 1 uM by Kinomescan method relative to control; format: cell-based
[23] = target: Dual specificity mitogen-activated protein kinase kinase 3 (Homo sapiens) (UniProt P46734); assay: Binding affinity to wild-type human full length MEK3 (M1 to S318 residues) expressed in HEK293 cells at 1 uM by Kinomescan method relative to control; format: cell-based; method in brief: as §1
[24] = target: Calcium/calmodulin-dependent protein kinase type 1 (Homo sapiens) (UniProt Q14012); assay: Binding affinity to wild-type human full length CAMK1 (M1 to L370 residues) expressed in Escherichia coli BL21 at 1 uM by Kinomescan method relative to control
[25] = target: Phosphatidylinositol 5-phosphate 4-kinase type-2 beta (Homo sapiens) (UniProt P78356); assay: Binding affinity to wild-type human full length PIP5K2B (M1 to T416 residues) expressed in Escherichia coli BL21 at 1 uM by Kinomescan method relative to control; method in brief: as §2

Chain of Vascular endothelial growth factor receptor 2 (Homo sapiens) (P35968 whole entry, the tested form may be a part): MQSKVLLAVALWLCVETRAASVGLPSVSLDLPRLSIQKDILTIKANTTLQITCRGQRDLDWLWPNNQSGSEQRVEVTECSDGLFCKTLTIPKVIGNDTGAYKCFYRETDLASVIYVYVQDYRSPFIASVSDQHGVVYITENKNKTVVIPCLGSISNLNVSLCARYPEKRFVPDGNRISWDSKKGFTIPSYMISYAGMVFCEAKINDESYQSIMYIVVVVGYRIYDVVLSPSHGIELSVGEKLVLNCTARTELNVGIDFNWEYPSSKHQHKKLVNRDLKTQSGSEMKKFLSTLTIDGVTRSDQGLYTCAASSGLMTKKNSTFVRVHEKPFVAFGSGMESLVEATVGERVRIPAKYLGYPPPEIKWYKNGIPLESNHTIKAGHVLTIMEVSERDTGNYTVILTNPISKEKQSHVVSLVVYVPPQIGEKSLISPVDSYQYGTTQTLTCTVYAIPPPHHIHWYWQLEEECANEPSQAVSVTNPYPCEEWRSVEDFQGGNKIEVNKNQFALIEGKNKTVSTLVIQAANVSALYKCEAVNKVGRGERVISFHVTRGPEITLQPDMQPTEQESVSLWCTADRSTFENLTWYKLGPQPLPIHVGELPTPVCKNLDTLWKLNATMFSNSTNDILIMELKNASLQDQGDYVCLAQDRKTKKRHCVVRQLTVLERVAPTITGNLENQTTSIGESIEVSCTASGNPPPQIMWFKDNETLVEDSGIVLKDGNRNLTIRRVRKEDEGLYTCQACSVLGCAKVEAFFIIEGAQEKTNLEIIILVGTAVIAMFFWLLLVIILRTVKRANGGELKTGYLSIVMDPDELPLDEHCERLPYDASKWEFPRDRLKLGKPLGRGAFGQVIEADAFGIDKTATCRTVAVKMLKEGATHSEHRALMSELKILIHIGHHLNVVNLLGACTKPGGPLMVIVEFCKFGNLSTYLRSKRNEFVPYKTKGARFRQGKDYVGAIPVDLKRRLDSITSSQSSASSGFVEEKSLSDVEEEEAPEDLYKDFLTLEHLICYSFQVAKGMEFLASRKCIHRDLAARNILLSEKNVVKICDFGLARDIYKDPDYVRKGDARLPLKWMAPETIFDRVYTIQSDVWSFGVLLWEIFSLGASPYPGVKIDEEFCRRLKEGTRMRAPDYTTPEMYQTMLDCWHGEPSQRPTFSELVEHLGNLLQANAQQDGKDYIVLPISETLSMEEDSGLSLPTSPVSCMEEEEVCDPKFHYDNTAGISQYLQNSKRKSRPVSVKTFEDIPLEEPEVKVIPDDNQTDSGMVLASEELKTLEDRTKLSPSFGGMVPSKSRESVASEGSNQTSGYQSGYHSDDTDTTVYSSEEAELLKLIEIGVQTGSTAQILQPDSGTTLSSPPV
Chain of Ribosomal protein S6 kinase alpha-4 (Homo sapiens) (O75676 whole entry, looked up, the tested form may be a part): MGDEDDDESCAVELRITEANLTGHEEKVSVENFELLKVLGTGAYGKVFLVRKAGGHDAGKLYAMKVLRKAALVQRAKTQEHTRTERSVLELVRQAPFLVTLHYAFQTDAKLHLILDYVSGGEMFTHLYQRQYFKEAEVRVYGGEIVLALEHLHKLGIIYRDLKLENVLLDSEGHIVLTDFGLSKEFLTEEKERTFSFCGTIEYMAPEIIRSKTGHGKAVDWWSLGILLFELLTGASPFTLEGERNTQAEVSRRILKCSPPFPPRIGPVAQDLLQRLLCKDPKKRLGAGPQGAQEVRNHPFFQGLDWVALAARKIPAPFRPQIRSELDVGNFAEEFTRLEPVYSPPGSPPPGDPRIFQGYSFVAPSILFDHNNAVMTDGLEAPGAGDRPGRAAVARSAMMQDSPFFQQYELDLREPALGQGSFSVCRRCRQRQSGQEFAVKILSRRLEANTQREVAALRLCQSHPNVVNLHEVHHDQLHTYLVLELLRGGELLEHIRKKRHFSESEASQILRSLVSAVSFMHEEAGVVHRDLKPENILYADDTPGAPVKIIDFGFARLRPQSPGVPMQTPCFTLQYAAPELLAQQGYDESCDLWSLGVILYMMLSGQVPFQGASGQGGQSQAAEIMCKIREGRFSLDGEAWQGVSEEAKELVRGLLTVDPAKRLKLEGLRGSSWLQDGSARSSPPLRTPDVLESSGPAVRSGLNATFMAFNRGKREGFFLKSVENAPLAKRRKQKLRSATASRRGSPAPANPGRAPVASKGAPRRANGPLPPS
Chain of Serine/threonine-protein kinase Nek4 (Homo sapiens) (P51957 whole entry, looked up, the tested form may be a part): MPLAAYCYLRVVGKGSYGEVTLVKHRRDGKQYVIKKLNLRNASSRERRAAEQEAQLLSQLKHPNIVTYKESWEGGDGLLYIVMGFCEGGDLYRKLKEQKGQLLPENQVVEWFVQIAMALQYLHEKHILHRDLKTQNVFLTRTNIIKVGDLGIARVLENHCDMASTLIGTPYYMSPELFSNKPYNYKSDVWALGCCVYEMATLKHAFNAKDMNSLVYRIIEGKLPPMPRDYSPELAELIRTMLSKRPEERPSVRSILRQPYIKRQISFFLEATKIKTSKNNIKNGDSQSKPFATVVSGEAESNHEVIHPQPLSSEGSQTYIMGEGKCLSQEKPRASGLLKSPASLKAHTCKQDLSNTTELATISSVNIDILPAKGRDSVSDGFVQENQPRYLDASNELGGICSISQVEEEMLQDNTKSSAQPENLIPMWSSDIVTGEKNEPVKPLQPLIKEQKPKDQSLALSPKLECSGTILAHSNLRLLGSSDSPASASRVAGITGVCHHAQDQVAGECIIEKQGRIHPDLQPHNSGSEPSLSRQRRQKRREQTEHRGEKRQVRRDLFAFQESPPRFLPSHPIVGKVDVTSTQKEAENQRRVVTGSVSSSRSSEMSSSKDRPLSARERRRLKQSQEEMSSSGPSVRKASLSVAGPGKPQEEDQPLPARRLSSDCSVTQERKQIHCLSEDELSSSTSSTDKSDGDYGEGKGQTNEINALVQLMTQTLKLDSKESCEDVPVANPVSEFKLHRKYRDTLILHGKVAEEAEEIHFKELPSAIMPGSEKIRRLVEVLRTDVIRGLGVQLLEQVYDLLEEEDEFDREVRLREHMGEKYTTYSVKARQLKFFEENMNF
Chain of Dual specificity mitogen-activated protein kinase kinase 3 (Homo sapiens) (P46734 whole entry, the tested form may be a part): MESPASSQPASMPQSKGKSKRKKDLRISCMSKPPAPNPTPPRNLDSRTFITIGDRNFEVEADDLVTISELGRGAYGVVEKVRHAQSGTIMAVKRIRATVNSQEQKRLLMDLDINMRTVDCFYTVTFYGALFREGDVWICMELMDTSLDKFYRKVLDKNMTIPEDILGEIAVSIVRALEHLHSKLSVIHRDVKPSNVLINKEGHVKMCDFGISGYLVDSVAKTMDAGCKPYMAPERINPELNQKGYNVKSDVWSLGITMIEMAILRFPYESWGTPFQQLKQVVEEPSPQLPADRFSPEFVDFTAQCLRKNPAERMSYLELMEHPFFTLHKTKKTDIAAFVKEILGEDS
Chain of Fibroblast growth factor receptor 4 (Homo sapiens) (P22455 22-802 limits assumed): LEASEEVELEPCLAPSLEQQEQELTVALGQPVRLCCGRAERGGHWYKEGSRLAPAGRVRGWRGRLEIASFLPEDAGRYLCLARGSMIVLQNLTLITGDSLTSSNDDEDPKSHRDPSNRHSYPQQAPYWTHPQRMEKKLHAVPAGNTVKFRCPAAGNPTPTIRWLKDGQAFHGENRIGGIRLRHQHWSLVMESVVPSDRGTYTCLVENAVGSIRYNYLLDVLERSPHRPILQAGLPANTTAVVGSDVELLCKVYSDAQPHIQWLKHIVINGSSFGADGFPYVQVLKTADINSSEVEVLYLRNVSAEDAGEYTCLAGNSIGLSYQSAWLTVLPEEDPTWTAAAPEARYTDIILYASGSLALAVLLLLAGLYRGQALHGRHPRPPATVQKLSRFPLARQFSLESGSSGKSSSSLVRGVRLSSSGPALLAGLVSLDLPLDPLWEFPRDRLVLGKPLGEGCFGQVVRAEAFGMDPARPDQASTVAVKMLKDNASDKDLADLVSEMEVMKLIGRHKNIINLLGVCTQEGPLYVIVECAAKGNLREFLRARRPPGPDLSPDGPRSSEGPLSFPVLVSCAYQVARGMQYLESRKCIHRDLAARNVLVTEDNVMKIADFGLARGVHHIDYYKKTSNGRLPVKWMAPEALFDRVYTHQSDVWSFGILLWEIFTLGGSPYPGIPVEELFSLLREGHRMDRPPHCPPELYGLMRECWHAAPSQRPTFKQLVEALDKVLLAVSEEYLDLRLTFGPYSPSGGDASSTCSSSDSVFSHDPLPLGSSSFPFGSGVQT
Chain of Mast/stem cell growth factor receptor Kit (Homo sapiens), P10721 [A829P] (P10721 whole entry A829P, the tested form may be a part): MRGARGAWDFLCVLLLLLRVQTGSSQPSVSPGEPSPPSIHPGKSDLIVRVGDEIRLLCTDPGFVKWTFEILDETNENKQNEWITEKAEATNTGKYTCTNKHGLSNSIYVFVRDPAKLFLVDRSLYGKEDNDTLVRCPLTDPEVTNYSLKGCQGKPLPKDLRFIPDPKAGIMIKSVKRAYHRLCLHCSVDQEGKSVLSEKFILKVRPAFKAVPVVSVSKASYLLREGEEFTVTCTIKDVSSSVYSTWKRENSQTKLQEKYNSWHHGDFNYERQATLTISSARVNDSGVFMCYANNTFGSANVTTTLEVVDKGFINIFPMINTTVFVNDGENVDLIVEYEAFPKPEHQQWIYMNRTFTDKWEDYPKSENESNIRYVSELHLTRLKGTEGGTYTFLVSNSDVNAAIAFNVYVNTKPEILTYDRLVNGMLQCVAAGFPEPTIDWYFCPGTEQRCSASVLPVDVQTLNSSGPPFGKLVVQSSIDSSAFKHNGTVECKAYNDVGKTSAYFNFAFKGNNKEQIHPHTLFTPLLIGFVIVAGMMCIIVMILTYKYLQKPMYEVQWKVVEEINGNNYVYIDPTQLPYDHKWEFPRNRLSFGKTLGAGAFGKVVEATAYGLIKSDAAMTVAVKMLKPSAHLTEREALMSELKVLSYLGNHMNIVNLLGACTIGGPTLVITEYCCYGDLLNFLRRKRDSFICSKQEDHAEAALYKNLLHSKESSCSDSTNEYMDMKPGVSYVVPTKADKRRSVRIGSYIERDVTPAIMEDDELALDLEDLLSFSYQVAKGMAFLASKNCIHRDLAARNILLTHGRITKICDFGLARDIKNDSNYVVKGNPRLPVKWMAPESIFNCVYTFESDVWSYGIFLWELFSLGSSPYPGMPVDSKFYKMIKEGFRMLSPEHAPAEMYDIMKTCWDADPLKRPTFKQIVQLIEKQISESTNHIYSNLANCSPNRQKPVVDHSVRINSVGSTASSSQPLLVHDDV

Structure (SMILES)	Activity [1]	Activity [2]	Activity [3]	Activity [4]	Activity [5]	Activity [6]	Activity [7]	Activity [8]	Activity [9]	Activity [10]	Activity [11]	Activity [12]	Activity [13]	Activity [14]	Activity [15]	Activity [16]	Activity [17]	Activity [18]	Activity [19]	Activity [20]	also measured
CCC(=O)Nc1ccc(C(=O)Nc2ccc(Nc3ncc4c(n3)N(C)c3ccc(C)cc3C(=O)N4C)cc2)cc1	100%	76%	79%	100%	95%	87%	100%	96%	100%	45%	94%	86%	100%	54%	80%	85%	97%	80%	87%	95%	Activity [21]: 76%; Activity [22]: 100%; Activity [23]: 65%; Activity [24]: 90%; Activity [25]: 94%
C=CC(=O)Nc1ccc(C(=O)Nc2ccc(Nc3ncc4c(n3)N(C)c3ccc(C)cc3C(=O)N4C)cc2)cc1	100%	86%	100%	94%	100%	74%	77%	93%	83%	100%	97%	99%	100%	99%	91%	52%	74%	100%	100%	83%	Activity [21]: 88%; Activity [22]: 94%; Activity [23]: 92%; Activity [24]: 88%; Activity [25]: 83%
